Measured values from PMC3700226 (Organic & Biomolecular Chemistry, 2012).

What was measured:
HT1080 cells [1] = assay: Luminescent cell viability assay; type: cell-based, human; conditions: ratio of 72 h IC50 values, WI-38 = 1.0
Procedure, shortened: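 HeLa, HT1080, U2OS and WI-38 cells were grown in DMEM with 10% FCS. Cells were plated at 4000 per well and left 24 h, then serially diluted test compound (0–40 μM) was added. Viability was read by CellTiter-Glo luminescence after 72 h, 20 min after reagent addition at rt, in triplicate. IC50 values were determined separately for HT1080 and for WI-38.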

HT1080 cells [2] = assay: β-Galactosidase senescence assay; type: cell-based, human; conditions: HT1080, 8 days of incubation at respective IC50
Procedure, shortened: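 HT1080 cells were treated 4 d with test compound at its IC50, or untreated, then reseeded at 4000 per chamber-slide well for another 4 d of treatment. Cells were fixed in 2% formaldehyde/0.2% glutaraldehyde for 15 min. They were stained 16 h at 37 °C with 1 mg ml−1 X-gal in pH 6.0 citrate/phosphate buffer containing ferro/ferricyanide for senescence-associated β-galactosidase.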

[3] = tested on: telomeric 3′ G-overhang in HT1080 cells; assay: Non-denaturing hybridization assay of telomeric G-overhang; type: cell-based, human; conditions: HT1080, respective IC50, time course of 12 days
[4] = tested on: HeLa, HT1080, U2OS and WI-38 cells; assay: Luminescent cell viability assay, panel of four human cell lines; type: cell-based; conditions: 3 days of exposure; concentrations up to 40 µM
[5] = tested on: human telomeric G-quadruplex-forming sequence (H-Telo); assay: FRET-melting assay, H-Telo; type: binding; conditions: 1 µM compound, 200 nM oligonucleotide, 60 mM potassium cacodylate pH 7.4
Procedure, shortened: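 Dual FAM/TAMRA-labelled H-Telo oligonucleotide was annealed at 400 nM (94 °C for 10 min, then cooled to rt at 0.1 °C min−1). It was mixed with test compound in 60 mM potassium cacodylate, pH 7.4, at 200 nM final oligonucleotide. Fluorescence was read with excitation at 483 nm and emission at 533 nm. Melting-temperature shift was measured in triplicate.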

HT1080 cells [6] = assay: Long-term growth assay; type: cell-based, human; conditions: HT1080, incubated at respective IC50 over 30 days
Procedure, shortened: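 HT1080 cells were seeded at 300000 per T-25 flask with test compound at its IC50, or untreated. Every 3–4 days cells were split, counted with a haemocytometer and reseeded at 300000. Population doublings were calculated as PD = ln(n1/n2)/ln2 and run in triplicate. Dead cells were counted at each time point by trypan blue exclusion.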

With `NCCOc1cc(C(=O)Nc2cc(OCCN)c3ccccc3n2)nc(C(=O)Nc2cc(OCCN)c3ccccc3n2)c1` [Compound 1, pyridostatin] the “Selectivity ratio HT1080 over WI-38” value (HT1080 cells [1]) was 18.5.
For `NCCOc1cc(C(=O)Nc2cc(OCCN3CCCC3)c3ccccc3n2)nc(C(=O)Nc2cc(OCCN3CCCC3)c3ccccc3n2)c1` [Compound 9], the “Senescent cells (β-galactosidase staining)” value (shortened to “Senescent cells”) (HT1080 cells [2]) was “presence of senescent cells”.
`O=C(Nc1cc(OCCN2CCCC2)c2ccccc2n1)c1cc(OCCN2CCCC2)cc(C(=O)Nc2cc(OCCN3CCCC3)c3ccccc3n2)n1` [Compound 10] was tested, and the “Senescent cells” value (HT1080 cells [2]) was “presence of senescent cells” and the “Kinetics of G-overhang degradation (in words)” value [3] was “most potent to induce an early effect”.
`COc1cc(C(=O)Nc2cc(OC)c3ccccc3n2)nc(C(=O)Nc2cc(OC)c3ccccc3n2)c1` [Compound 14] was tested, and the “Growth inhibition against the panel of cell lines (in words)” value [4] was “did not exhibit growth inhibitory properties”.
For `O=C(Nc1cc(OCCN2CCCC2)c2ccccc2n1)c1cc(Cl)cc(C(=O)Nc2cc(OCCN3CCCC3)c3ccccc3n2)n1` [Compound 17], the “Senescent cells” value (HT1080 cells [2]) was “presence of senescent cells” and the “Kinetics of G-overhang degradation (in words)” value [3] was “most potent to induce an early effect”.
In the case of `NCCOc1cc(NC(=O)c2cc(OCc3ccc(F)cc3)cc(C(=O)Nc3cc(OCCN)c4ccccc4n3)n2)nc2ccccc12` [Compound 20], the “FRET ΔTm, H-Telo” value [5] is reported as 8.8 K and the “Exposure time after which flattening of the population doubling curve started” value (HT1080 cells [6]) is reported as 19 days.
In the case of `O=C(Nc1cc(OCCN2CCCC2)c2ccccc2n1)c1cc(OCc2ccc(F)cc2)cc(C(=O)Nc2cc(OCCN3CCCC3)c3ccccc3n2)n1` [Compound 21], the “FRET ΔTm, H-Telo” value [5] is reported as 4.3 K.
